Test results: ChEMBL document CHEMBL4033657, “N-Aryl-N'-ethyleneaminothioureas effectively inhibit acetylcholinesterase 1 from disease-transmitting mosquitoes” (Eur J Med Chem, 2017)
The source made the active and inactive calls. The calls are words filed in the database; no cut-off is given here.

Tests used:
[1] = Selectivity ratio of IC50 for recombinant human AChE expressed in HEK293F cells to IC50 for recombinant full length Anopheles gambiae AChE1 expressed in baculovirus-infected Sf9 insect cells
Outline: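 Ratio of the hAChE IC50 divided by the higher of the AgAChE1 or AaAChE1 IC50. Each IC50 came from an Ellman assay (1 mM acetylthiocholine, 0.2 mM DTNB, pH 7.4, 30 °C) with eight concentrations up to 1 mM, using 2-3 replicates.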

Aedes aegypti [2] = experiment: Inhibition of recombinant full length Aedes aegypti AChE1 expressed in baculovirus-infected Sf9 insect cells at 1 mM using acetylthiocholine iodide as substrate measured over 60 secs by Ellman's method
Outline: (§1)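 Secreted, non-purified recombinant enzyme in growth medium, tested as enzyme source. Ellman assay at 30 °C in 0.1 M phosphate buffer pH 7.4 with 0.2 mM DTNB and 1 mM acetylthiocholine iodide; A412 followed over 60 s. Compound (100 mM DMSO stock) tested at eight concentrations, maximum 1 mM. Activity set relative to eight uninhibited controls per plate; IC50 from three-parameter variable-slope fit; 2-3 independent replicates.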

[3] = target: Acetylcholinesterase (Anopheles gambiae) (UniProt Q869C3); experiment: Inhibition of recombinant full length Anopheles gambiae AChE1 expressed in baculovirus-infected Sf9 insect cells at 1 mM using acetylthiocholine iodide as substrate measured over 60 secs by Ellman's method; outline: as §1
Acetylcholinesterase [4] = target: Acetylcholinesterase (Anopheles gambiae, UniProt Q869C3); experiment: (§2) Inhibition of recombinant full length Anopheles gambiae AChE1 expressed in baculovirus-infected Sf9 insect cells using acetylthiocholine iodide as substrate measured over 60 secs by Ellman's method
[5] = target: Acetylcholinesterase (Anopheles gambiae) (UniProt Q869C3); experiment: as §2
Acetylcholinesterase [6] = target: Acetylcholinesterase (Homo sapiens, UniProt P22303); experiment: Inhibition of recombinant human AChE expressed in HEK293F cells using acetylthiocholine iodide as substrate measured over 60 secs by Ellman's method; parameters: species or system HEK293
Aedes aegypti [7] = experiment: (§3) Inhibition of recombinant full length Aedes aegypti AChE1 expressed in baculovirus-infected Sf9 insect cells using acetylthiocholine iodide as substrate measured over 60 secs by Ellman's method; outline: as §1
[8] = as §3; outline: as §1
Acetylcholinesterase [9] = target: Acetylcholinesterase (Anopheles gambiae, UniProt Q869C3, G122S); experiment: Inhibition of recombinant full length Anopheles gambiae AChE1 G122S mutant expressed in baculovirus-infected Sf9 insect cells using acetylthiocholine iodide as substrate measured over 60 secs by Ellman's method
[10] = test system: Acetylcholinesterase (Anopheles gambiae), Q869C3 [G122S]; experiment: Inhibition of recombinant full length Anopheles gambiae AChE1 G122S mutant expressed in baculovirus-infected Sf9 insect cells up to 1 mM using acetylthiocholine iodide as substrate measured over 60 secs by Ellman's method; outline: as §1

Row | SMILES | Ratio IC50 [1] | inhibition (Aedes aegypti [2]) | inhibition [3] | IC50 (Acetylcholinesterase [4]) | inhibition [5] | IC50 (Acetylcholinesterase [6]) | inhibition (Aedes aegypti [7]) | IC50 [8] | IC50 (Acetylcholinesterase [9]) | inhibition [10]
1 | NS(=O)(=O)c1ccc(NC(=S)NCCN2CCCCC2)cc1 | 12 | 70% | 70% | 7.8 µM | Dose-dependent effect | 90 µM | Dose-dependent effect | 5.5 µM | 33 µM | –
2 | CN(C)CCN=C(S)Nc1ccccc1Cl | > 12 | – | – | – | – | – | – | – | – | –
3 | FC(F)(F)c1ccc(NC(=S)NCCN2CCCCC2)cc1 | – | – | – | > 200 µM | – | > 200 µM | – | > 200 µM | > 200 µM | –
4 | CN(C)CC/N=C(/S)Nc1ccc(S(N)(=O)=O)cc1 | > 2.7 | – | – | 74 µM | – | > 200 µM | – | 56 µM | – | inactive
5 | CC1CCN(CCNC(=S)Nc2cccc(Cl)c2)CC1 | – | – | – | > 200 µM | – | > 200 µM | – | > 200 µM | > 200 µM | –
6 | CN(C)CCN=C(S)Nc1cccc(Cl)c1 | 1 | – | – | 96 µM | – | 140 µM | – | 83 µM | > 200 µM | –
7 | NS(=O)(=O)c1ccc(NC(=S)NCCN2CCOCC2)cc1 | – | – | – | > 200 µM | – | > 200 µM | – | > 200 µM | – | inactive
8 | COc1cc(NC(=S)NCCN2CCOCC2)ccc1Cl | – | – | – | > 200 µM | – | > 200 µM | – | > 200 µM | > 200 µM | –
9 | COc1ccc(NC(=S)NCCN2CCCCC2)cc1 | 4 | – | – | 29 µM | – | 120 µM | – | 28 µM | 94 µM | –
10 | COc1ccc(NC(S)=NCCN2CCOCC2)cc1 | > 18 | – | – | 11 µM | – | > 200 µM | – | – | > 200 µM | –
